Measurements of several laboratories.
Effect on: enzyme activity
Mode: inhibitor
CDK2 with cyclin A: Cyclin-dependent kinase 2, with cyclin A (CDK2, Homo sapiens, UniProt P24941)
CDK2: Cyclin-dependent kinase 2 (CDK2, Homo sapiens, UniProt P24941)

COc1cc2ncnc(Nc3ccc(Oc4ccccc4)c(C)c3C)c2cc1OC
inhibition (CDK2 with cyclin A; 1 µM): 1%

COc1cc(-c2cc(-c3ccc(N4CCNCC4)cc3)cnc2N)cc(OC)c1OC
inhibition (CDK2 with cyclin A; 1 µM): 2%

CN1CC(Oc2cnc(C#N)cc2-c2ccn3nc(NC(=O)C4CC4)cc3c2)C1
inhibition (CDK2 with cyclin A; 1 µM): 0%

Cn1cncc1C1=CN(c2ncnc3[nH]cnc23)CCS1
inhibition (CDK2; radiometric; 2 µM): 49.1%

O=C(CSc1nc2nccnc2c(=O)n1CCc1ccccc1)Nc1nccs1
inhibition (Cyclin-dependent kinase 2, with cyclin O (CDK2, Homo sapiens, UniProt P24941); 10 µM): 3%

Cn1cnc(Br)c1C1=CN(c2ncnc3[nH]cnc23)CCS1
inhibition (CDK2; radiometric; 2 µM): 50.8%

CCCS(=O)(=O)Nc1ccc(F)c(C(=O)c2c[nH]c3ncc(-c4ccc(Cl)cc4)cc23)c1F
inhibition (Cyclin-dependent kinase 2, with cyclin E (CDK2, Homo sapiens, UniProt P24941); 1 µM): < 10%

CN(C)C1CCN(CC#Cc2nn(C3CCCC3)c3nc(NCc4ccccc4)ncc23)C1 (centres unmarked)
inhibition (CDK2 with cyclin A; FRET; 0.1 µM): 7%

Nc1nc(Nc2ccc(S(N)(=O)=O)cc2)sc1C(=O)c1ccccc1[N+](=O)[O-]
inhibition (CDK2; 0.1 µM): 95 to 96%

CC/C(=N\NC(=O)NCc1cccc(O)c1)c1ccc(O)c(C)c1O
inhibition (Cyclin-dependent kinase 2, with cyclin E1 (CDK2, Homo sapiens, UniProt P24941); 0.1 µM): -16.4%

CSc1nc(C)c(-c2ccnc(Nc3ccc(N4CCOCC4)cc3)c2)[nH]1
inhibition (CDK2; 10 µM): 66.4%
